Test results reported in ChEMBL document CHEMBL5335788, “Synthesis and evaluation of aromatic BDSF bioisosteres on biofilm formation and colistin sensitivity in pathogenic bacteria” (Eur J Med Chem, 2023).
Active and inactive are the calls of the source. The calls are words filed in the database; no cut-off is given here.

system: Pseudomonas aeruginosa; assay: Inhibition of biofilm formation in Pseudomonas aeruginosa PAO1 at 0.05 mM incubated for 24 hrs by crystal violet method; assay type: functional, organism-based; settings: not given
In short: (§1)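 Crystal violet assay in LB: log-phase bacteria at final 1×10^5 cfu/mL with sulfonamide at final 0.05 mM, 24 h at 37 °C. Biomass read at OD620, then wells washed, biofilm heat-fixed 65 °C 15 min, stained 0.1% crystal violet 15 min, dye eluted in 30% acetic acid, OD550 read. Neat DMSO control taken as 100%. Duplicates, at least two independent experiments; one-way ANOVA.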

Compound | inhibition
CCCCCCCCC/C=C\C(=O)O | inactive
CCCCCCCCCc1ccccc1C(=O)NS(=O)(=O)c1cccc(Br)c1 | inactive
CCCCCCCCCc1ccccc1C(=O)NS(=O)(=O)c1ccc(Cl)cc1 | inactive
CCCCCCCCCc1ccccc1C(=O)NS(=O)(=O)CCC(F)(F)F | inactive
CCCCCCCCCc1ccccc1C(=O)NS(=O)(=O)c1ccccc1Br | inactive
CCCCCCCCCc1ccccc1C(=O)NS(C)(=O)=O | inactive
CCCCCCCCCc1ccccc1C(=O)NS(=O)(=O)c1ccc(F)cc1 | inactive

system: Escherichia coli; assay: Inhibition of biofilm formation in Escherichia coli ATCC 9637 at 0.05 mM incubated for 24 hrs by crystal violet method relative to control; assay type: functional; settings: ATCC 9637, 24 h; in short: as §1

Compound | inhibition at 50 µM
CCCCCCCCCc1ccccc1C(=O)NS(=O)(=O)c1cccc(Br)c1 | 63%
CCCCCCCCCc1ccccc1C(=O)NS(=O)(=O)c1ccc(Cl)cc1 | 59%
CCCCCCCCCc1ccccc1C(=O)NS(=O)(=O)c1ccccc1Br | 43%
CCCCCCCCCc1ccccc1C(=O)NS(=O)(=O)c1ccc(F)cc1 | 22%

system: Escherichia coli; assay: Potentiation of colistin-induced antibacterial activity against Escherichia coli ATCC 9637 assessed as colistin MIC at 50 uM incubated for 20 hrs by susceptibility testing (reference value: 0.125 to 0.25 ug/ml); assay type: functional; settings: not given
In short: (§2)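 Colistin MIC by broth microdilution in cation-adjusted Mueller-Hinton broth, log-phase cells at final 5×10^5 cfu/mL. Two-fold colistin dilutions in duplicate with sulfonamide at final 0.05 mM (from 10 mM DMSO stock); 20 h at 37 °C. OD550 read. MIC taken as the lowest colistin level reducing growth ≥80% versus growth control. At least two replicates.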

Compound | MIC
CCCCCCCCC/C=C\C(=O)O | 0.063 µg/mL
CCCCCCCCCc1ccccc1C(=O)NS(=O)(=O)c1cccc(Br)c1 | > 1 µg/mL
CCCCCCCCCc1ccccc1C(=O)NS(=O)(=O)c1ccc(Cl)cc1 | 1 µg/mL
CCCCCCCCCc1ccccc1C(=O)NS(=O)(=O)CCC(F)(F)F | 0.25 µg/mL
CCCCCCCCCc1ccccc1C(=O)NS(=O)(=O)c1ccccc1Br | 0.5 µg/mL
CCCCCCCCCc1ccccc1C(=O)NS(C)(=O)=O | 0.125 µg/mL
CCCCCCCCCc1ccccc1C(=O)NS(=O)(=O)c1ccc(F)cc1 | 0.5 µg/mL

system: Pseudomonas aeruginosa; assay: Potentiation of colistin-induced antibacterial activity against Pseudomonas aeruginosa assessed as colistin MIC at 50 uM incubated for 20 hrs by susceptibility testing (reference value: 1 to 2 ug/ml); assay type: functional; settings: not given; in short: as §2

Compound | MIC
CCCCCCCCC/C=C\C(=O)O | 1 µg/mL
CCCCCCCCCc1ccccc1C(=O)NS(=O)(=O)c1cccc(Br)c1 | 4 µg/mL
CCCCCCCCCc1ccccc1C(=O)NS(=O)(=O)c1ccc(Cl)cc1 | 4 µg/mL
CCCCCCCCCc1ccccc1C(=O)NS(=O)(=O)CCC(F)(F)F | 1 µg/mL
CCCCCCCCCc1ccccc1C(=O)NS(=O)(=O)c1ccccc1Br | 1 µg/mL
CCCCCCCCCc1ccccc1C(=O)NS(C)(=O)=O | 1 µg/mL
CCCCCCCCCc1ccccc1C(=O)NS(=O)(=O)c1ccc(F)cc1 | 1 µg/mL

system: Pseudomonas aeruginosa; assay: Antimicrobial activity against Pseudomonas aeruginosa PAO1 assessed as microbial growth inhibition at 50 uM incubated for 20 hrs by broth microdilution method; assay type: functional, organism-based; settings: not given
In short: (§3)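 Overnight cultures in cation-adjusted Mueller-Hinton broth, subcultured 1:100; log-phase cells at final 1×10^5 cfu/mL exposed to sulfonamide at final 0.05 mM (from 10 mM DMSO stock) for 20 h at 37 °C. OD550 read after shaking. Growth expressed as percent of 0.5% DMSO control wells. Screened at least twice.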

Compound | growth inhibition (GI)
CCCCCCCCC/C=C\C(=O)O | inactive
CCCCCCCCCc1ccccc1C(=O)NS(=O)(=O)c1cccc(Br)c1 | inactive
CCCCCCCCCc1ccccc1C(=O)NS(=O)(=O)c1ccc(Cl)cc1 | inactive
CCCCCCCCCc1ccccc1C(=O)NS(=O)(=O)CCC(F)(F)F | inactive
CCCCCCCCCc1ccccc1C(=O)NS(=O)(=O)c1ccccc1Br | inactive
CCCCCCCCCc1ccccc1C(=O)NS(C)(=O)=O | inactive
CCCCCCCCCc1ccccc1C(=O)NS(=O)(=O)c1ccc(F)cc1 | inactive

system: not listed separately; assay: Toxicity in Galleria mellonella larva assessed as larval survival at 50 uM; settings: not given

Compound | Activity
CCCCCCCCCc1ccccc1C(=O)NS(=O)(=O)c1cccc(Br)c1 | Non-Toxic
CCCCCCCCCc1ccccc1C(=O)NS(C)(=O)=O | Non-Toxic

system: Burkholderia multivorans; assay: Inhibition of biofilm formation in Burkholderia multivorans B10 at 0.05 mM incubated for 24 hrs by crystal violet method relative to control; assay type: functional; settings: B10, 24 h; in short: as §1

Compound | inhibition at 50 µM
CCCCCCCCCc1ccccc1C(=O)NS(=O)(=O)c1cccc(Br)c1 | 41%
CCCCCCCCCc1ccccc1C(=O)NS(=O)(=O)c1ccc(Cl)cc1 | 47%
CCCCCCCCCc1ccccc1C(=O)NS(=O)(=O)c1ccccc1Br | 38%
CCCCCCCCCc1ccccc1C(=O)NS(=O)(=O)c1ccc(F)cc1 | 27%

system: Burkholderia multivorans; assay: Potentiation of colistin-induced antibacterial activity against Burkholderia multivorans B10 assessed as colistin MIC at 50 uM incubated for 20 hrs by susceptibility testing (Rvb > 128 ug/ml); assay type: functional; settings: not given; in short: as §2

Compound | MIC
CCCCCCCCC/C=C\C(=O)O | > 128 µg/mL
CCCCCCCCCc1ccccc1C(=O)NS(=O)(=O)c1cccc(Br)c1 | > 128 µg/mL
CCCCCCCCCc1ccccc1C(=O)NS(=O)(=O)c1ccc(Cl)cc1 | > 128 µg/mL
CCCCCCCCCc1ccccc1C(=O)NS(=O)(=O)CCC(F)(F)F | > 128 µg/mL
CCCCCCCCCc1ccccc1C(=O)NS(=O)(=O)c1ccccc1Br | > 128 µg/mL
CCCCCCCCCc1ccccc1C(=O)NS(C)(=O)=O | > 128 µg/mL
CCCCCCCCCc1ccccc1C(=O)NS(=O)(=O)c1ccc(F)cc1 | > 128 µg/mL

system: Burkholderia cepacia; assay: Inhibition of biofilm formation in Burkholderia cepacia R6193 clinical isolate at 0.05 mM incubated for 24 hrs by crystal violet method; assay type: functional, organism-based; settings: not given; in short: as §1

Compound | inhibition
CCCCCCCCCc1ccccc1C(=O)NS(=O)(=O)c1cccc(Br)c1 | inactive

system: Stenotrophomonas maltophilia; assay: Antimicrobial activity against Stenotrophomonas maltophilia K279a assessed as microbial growth inhibition at 50 uM incubated for 20 hrs by broth microdilution method; assay type: functional, organism-based; settings: not given; in short: as §3

Compound | growth inhibition (GI)
CCCCCCCCCc1ccccc1C(=O)NS(=O)(=O)c1cccc(Br)c1 | Active

system: Acinetobacter baumannii; assay: Antimicrobial activity against Acinetobacter baumannii ATCC 15308 assessed as microbial growth inhibition at 50 uM incubated for 20 hrs by broth microdilution method; assay type: functional, organism-based; settings: not given; in short: as §3

Compound | growth inhibition (GI)
CCCCCCCCC/C=C\C(=O)O | inactive
CCCCCCCCCc1ccccc1C(=O)NS(=O)(=O)c1cccc(Br)c1 | inactive
CCCCCCCCCc1ccccc1C(=O)NS(=O)(=O)c1ccc(Cl)cc1 | inactive
CCCCCCCCCc1ccccc1C(=O)NS(=O)(=O)CCC(F)(F)F | inactive
CCCCCCCCCc1ccccc1C(=O)NS(=O)(=O)c1ccccc1Br | inactive
CCCCCCCCCc1ccccc1C(=O)NS(C)(=O)=O | inactive
CCCCCCCCCc1ccccc1C(=O)NS(=O)(=O)c1ccc(F)cc1 | inactive

system: Escherichia coli; assay: Antimicrobial activity against Escherichia coli ATCC 9637 assessed as microbial growth inhibition at 50 uM incubated for 20 hrs by broth microdilution method; assay type: functional, organism-based; settings: not given; in short: as §3

Compound | growth inhibition (GI)
CCCCCCCCC/C=C\C(=O)O | inactive
CCCCCCCCCc1ccccc1C(=O)NS(=O)(=O)c1cccc(Br)c1 | inactive
CCCCCCCCCc1ccccc1C(=O)NS(=O)(=O)c1ccc(Cl)cc1 | inactive
CCCCCCCCCc1ccccc1C(=O)NS(=O)(=O)CCC(F)(F)F | inactive
CCCCCCCCCc1ccccc1C(=O)NS(=O)(=O)c1ccccc1Br | inactive
CCCCCCCCCc1ccccc1C(=O)NS(C)(=O)=O | inactive
CCCCCCCCCc1ccccc1C(=O)NS(=O)(=O)c1ccc(F)cc1 | inactive

system: Acinetobacter baumannii; assay: Inhibition of biofilm formation in Acinetobacter baumannii ATCC 15308 at 0.05 mM incubated for 24 hrs by crystal violet method relative to control; assay type: functional; settings: ATCC 15308, 24 h; in short: as §1

Compound | inhibition at 50 µM
CCCCCCCCC/C=C\C(=O)O | 38%
CCCCCCCCCc1ccccc1C(=O)NS(=O)(=O)c1cccc(Br)c1 | 1.5%
CCCCCCCCCc1ccccc1C(=O)NS(=O)(=O)c1ccccc1Br | 30%
CCCCCCCCCc1ccccc1C(=O)NS(=O)(=O)c1ccc(F)cc1 | 25%

system: Stenotrophomonas maltophilia; assay: Potentiation of colistin-induced antibacterial activity against Stenotrophomonas maltophilia K279a assessed as colistin MIC at 50 uM incubated for 20 hrs by susceptibility testing (reference value: 2 to 8 ug/ml); assay type: functional; settings: not given; in short: as §2

Compound | MIC
CCCCCCCCC/C=C\C(=O)O | 0.5 µg/mL
CCCCCCCCCc1ccccc1C(=O)NS(=O)(=O)c1cccc(Br)c1 | 4 µg/mL
CCCCCCCCCc1ccccc1C(=O)NS(=O)(=O)c1ccc(Cl)cc1 | 2 µg/mL
CCCCCCCCCc1ccccc1C(=O)NS(=O)(=O)CCC(F)(F)F | 0.5 µg/mL
CCCCCCCCCc1ccccc1C(=O)NS(=O)(=O)c1ccccc1Br | 0.5 µg/mL
CCCCCCCCCc1ccccc1C(=O)NS(C)(=O)=O | 0.5 µg/mL
CCCCCCCCCc1ccccc1C(=O)NS(=O)(=O)c1ccc(F)cc1 | 0.5 µg/mL

system: Burkholderia cenocepacia; assay: Potentiation of colistin-induced antibacterial activity against Burkholderia cenocepacia 289 assessed as colistin MIC at 50 uM incubated for 20 hrs by susceptibility testing (Rvb > 256 ug/ml); assay type: functional; settings: not given; in short: as §2

Compound | MIC
CCCCCCCCC/C=C\C(=O)O | > 256 µg/mL
CCCCCCCCCc1ccccc1C(=O)NS(=O)(=O)c1cccc(Br)c1 | > 256 µg/mL
CCCCCCCCCc1ccccc1C(=O)NS(=O)(=O)c1ccc(Cl)cc1 | > 256 µg/mL
CCCCCCCCCc1ccccc1C(=O)NS(=O)(=O)CCC(F)(F)F | > 256 µg/mL
CCCCCCCCCc1ccccc1C(=O)NS(=O)(=O)c1ccccc1Br | > 256 µg/mL
CCCCCCCCCc1ccccc1C(=O)NS(C)(=O)=O | > 256 µg/mL
CCCCCCCCCc1ccccc1C(=O)NS(=O)(=O)c1ccc(F)cc1 | > 256 µg/mL

system: Stenotrophomonas maltophilia; assay: Inhibition of biofilm formation in Stenotrophomonas maltophilia K279a clinical isolate of rpf-1 subpopulation at 0.05 mM incubated for 24 hrs by crystal violet method; assay type: functional, organism-based; settings: not given; in short: as §1

Compound | inhibition
CCCCCCCCC/C=C\C(=O)O | inactive
CCCCCCCCCc1ccccc1C(=O)NS(=O)(=O)c1cccc(Br)c1 | inactive
CCCCCCCCCc1ccccc1C(=O)NS(=O)(=O)c1ccc(Cl)cc1 | inactive
CCCCCCCCCc1ccccc1C(=O)NS(=O)(=O)CCC(F)(F)F | inactive
CCCCCCCCCc1ccccc1C(=O)NS(=O)(=O)c1ccccc1Br | inactive
CCCCCCCCCc1ccccc1C(=O)NS(C)(=O)=O | inactive
CCCCCCCCCc1ccccc1C(=O)NS(=O)(=O)c1ccc(F)cc1 | inactive

system: Acinetobacter baumannii; assay: Potentiation of colistin-induced antibacterial activity against Acinetobacter baumannii ATCC 15308 assessed as colistin MIC at 50 uM incubated for 20 hrs by susceptibility testing (reference value: 0.25 to 0.5 ug/ml); assay type: functional; settings: not given; in short: as §2

Compound | MIC
CCCCCCCCC/C=C\C(=O)O | 0.125 µg/mL
CCCCCCCCCc1ccccc1C(=O)NS(=O)(=O)c1cccc(Br)c1 | 1 µg/mL
CCCCCCCCCc1ccccc1C(=O)NS(=O)(=O)c1ccc(Cl)cc1 | 1 µg/mL
CCCCCCCCCc1ccccc1C(=O)NS(=O)(=O)CCC(F)(F)F | 0.25 µg/mL
CCCCCCCCCc1ccccc1C(=O)NS(=O)(=O)c1ccccc1Br | 0.5 µg/mL
CCCCCCCCCc1ccccc1C(=O)NS(C)(=O)=O | 0.125 µg/mL
CCCCCCCCCc1ccccc1C(=O)NS(=O)(=O)c1ccc(F)cc1 | 0.25 µg/mL

system: Burkholderia cepacia; assay: Potentiation of colistin-induced antibacterial activity against Burkholderia cepacia R6193 assessed as colistin MIC at 50 uM incubated for 20 hrs by susceptibility testing (Rvb > 256 ug/ml); assay type: functional; settings: not given; in short: as §2

Compound | MIC
CCCCCCCCC/C=C\C(=O)O | > 256 µg/mL
CCCCCCCCCc1ccccc1C(=O)NS(=O)(=O)c1cccc(Br)c1 | > 256 µg/mL
CCCCCCCCCc1ccccc1C(=O)NS(=O)(=O)c1ccc(Cl)cc1 | > 256 µg/mL
CCCCCCCCCc1ccccc1C(=O)NS(=O)(=O)CCC(F)(F)F | > 256 µg/mL
CCCCCCCCCc1ccccc1C(=O)NS(=O)(=O)c1ccccc1Br | > 256 µg/mL
CCCCCCCCCc1ccccc1C(=O)NS(C)(=O)=O | > 256 µg/mL
CCCCCCCCCc1ccccc1C(=O)NS(=O)(=O)c1ccc(F)cc1 | > 256 µg/mL
